According to paper PMC11164214 (International Journal of Nanomedicine, 2024):

Assays:
[1] = Biodistribution in mesenteric lymph nodes after oral administration; assay type: in vivo, mice
Method in brief: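 Male ICR mice (20 ± 2 g), acclimatised 1 week. Single oral dose of 4 mg/kg DiR as free-dye solution or liposomes (dye at 8% w/w in lipid). Mice killed at 1, 2, 4 and 6 h; intestinal tracts and MLNs excised for ex vivo fluorescence imaging (means ± SD, n = 3). Dil formulations given orally at 4 mg/kg; MLNs examined by CLSM at 4 h.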

In vitro release assay = assay type: physicochemical; conditions: 37°C
Method in brief: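 Dynamic dialysis, bag MWCO 8–14 kDa. Liposomal DHA, or DHA dispersed in 0.5% w/v carboxymethyl cellulose sodium as control. Incubated in SGF (pH 1.2) for 2 h, then SIF (pH 6.8) for 22 h, at 37 ± 0.5°C with shaking at 150 rpm. Medium sampled at 0.5–24 h and replaced with fresh medium. DHA measured by UV‒Vis after treatment in 2% NaOH:ethanol (4:1, v/v) at 60°C for 30 min; absorbance at 238 nm.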

[2] = Intestinal lymphatic transport inhibition study; assay type: in vivo, rats; conditions: CHX 3.0 mg/kg i.p. 1 h before, oral 10 mg/kg DHA
Method in brief: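 Male Sprague-Dawley rats (200 ± 20 g) given cycloheximide 3.0 mg/kg i.p. to block chylomicron secretion. One hour later, oral DHA suspension or liposomal DHA at 10 mg/kg DHA equivalent. Plasma DHA quantified by validated HPLC‒MS/MS after ether extraction, with artemisinin as internal standard. Means ± SD, n = 4.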

CCCCCCCCCCCCCCCCCCN1/C(=C/C=C/C2=[N+](CCCCCCCCCCCCCCCCCC)c3ccccc3C2(C)C)C(C)(C)c2ccccc21.[O-][Cl+3]([O-])([O-])[O-] [free Dil, 1,1’-Dioctadecyl-3,3,3’,3’-tetramethylindocarbocyanine perchlorate]
red fluorescence signal in the MLNs (CLSM) ([1]; oral 4 mg/kg Dil, 4 h): negligible

CCCCCCCCCCCCCCCCCCN1/C(=C/C=C/C=C/C=C/C2=[N+](CCCCCCCCCCCCCCCCCC)c3ccccc3C2(C)C)C(C)(C)c2ccccc21.[I-] [free DiR, 1,1’-dioctadecyl-3,3,3’,3’-tetramethylindotricarbocyaine iodide]
accumulation / fluorescence signal in the MLNs (ex vivo imaging) ([1]; oral 4 mg/kg DiR): rare fluorescence signal

C[C@H]1[C@@H](O)O[C@@H]2O[C@@]3(C)CC[C@H]4[C@H](C)CC[C@@H]1[C@@]24OO3 [DHA, Dihydroartemisinin]
cumulative release rate of DHA at 12 h (In vitro release assay; SGF 2 h then SIF): 94.29% | DHA released during the first 2 h in SGF (In vitro release assay; SGF pH 1.2, 2 h): more than 65% | decrease of AUC0~8 of DHA in CHX pretreated rats [2]: little influence | decrease of Cmax of DHA in CHX pretreated rats [2]: little influence
